Rows were chosen to be rich in hits. Some 3.5% of all compounds tested hit in one or more screens of this group.
MrgX1 allo act = allosterically activates human MrgX1 receptor signaling; Q96LB2; MrgX1-HEK293, Fluo-4 calcium flux, FDSS; hits give high values; B-score at 10 µM; 310,000 compounds, 0.63% hits; AID 588675;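 active = plate-corrected calcium response at least 3 library SD above typical, normal starting fluorescence, not activating the receptor alone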;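 note: compound read alongside a low EC10 to EC30 dose of BAM8-22 agonist; peak minus trough fluorescence over baseline measured at the second addition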
Target sequence (Q96LB2 whole entry, looked up): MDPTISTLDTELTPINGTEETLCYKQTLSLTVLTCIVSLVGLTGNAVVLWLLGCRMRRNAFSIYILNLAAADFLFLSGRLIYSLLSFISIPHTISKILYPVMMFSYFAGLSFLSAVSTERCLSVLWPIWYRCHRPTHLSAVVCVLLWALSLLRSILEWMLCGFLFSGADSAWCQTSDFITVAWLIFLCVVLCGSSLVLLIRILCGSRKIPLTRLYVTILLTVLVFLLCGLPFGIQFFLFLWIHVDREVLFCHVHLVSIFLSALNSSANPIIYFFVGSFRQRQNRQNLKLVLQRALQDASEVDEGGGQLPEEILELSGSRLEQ
MrgX1 antagonist = antagonists of human MrgX1 receptor; Q96LB2; MRGX1-HEK293 calcium flux, Fluo-4, BAM8-22 antagonism; hits give low values; B-score at 10 µM; 310,000 compounds, 1.3% hits; AID 588676;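 active = calcium-response B-score plate-corrected more than 3 library SD below zero, starting fluorescence within 5 deviations, no agonist response on first addition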;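 note: peak minus trough fluorescence over baseline after final BAM8-22 challenge near maximal dose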
RGS4 block = inhibitors of human RGS4; P49798; B-score at 10 µM; 310,000 compounds, 0.45% hits; HEK293 M3R/RGS4 inducible, Fluo-4 calcium flux; hits give high values; triggered by carbachol at its EC20;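 active = B-score, a plate-corrected calcium signal, over three deviations above library mean, with baseline fluorescence within five deviations of library mean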;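 note: RGS4 expression induced by doxycycline in cells with stable M3 receptor; B-score is computed from the integrated fluorescence ratio over baseline after carbachol; higher B-score means a larger calcium signal and so more RGS4 inhibition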
Target sequence (P49798 whole entry, looked up): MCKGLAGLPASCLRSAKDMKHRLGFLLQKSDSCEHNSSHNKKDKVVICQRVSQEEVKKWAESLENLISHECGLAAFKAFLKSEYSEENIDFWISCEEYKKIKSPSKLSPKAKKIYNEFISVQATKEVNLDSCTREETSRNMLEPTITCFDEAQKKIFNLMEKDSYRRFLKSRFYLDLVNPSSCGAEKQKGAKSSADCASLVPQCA
RGS4 pot = potentiators or activators of RGS4; HEK293 M3R/inducible RGS4, carbachol calcium flux Fluo4; hits give low values; B-score at 10 µM; 310,000 compounds, 0.92% hits; AID 463111;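 active = B-score of the integrated calcium signal more than 4 SD below the library mean, with starting fluorescence not abnormally high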;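 note: negative B-score means reduced calcium response which marks RGS4 activation or potentiation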
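System: HEK293 FlpIn-TREx cells, stable M3R, doxycycline-inducible RGS4. Timing: overnight RGS4 induction, 30 min dye load 37 °C, 20 min compound RT. Also added: carbachol, ECmax concentration. Measured by: Fluo4 fluorescence kinetic imaging of calcium. Evaluation: integrated calcium ratio converted to B score.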
MrgX1 ag = human MrgX1 receptor agonism, primary screen | B-score at 10 µM | MrgX1-HEK293 cells, Fluo-4 calcium fluorescence, agonist mode; hits give high values | 310,000 compounds, 0.44% hits | Q96LB2 | AID 588627;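 active = calcium response B-score plate-corrected fluorescence ratio at least 3 library SD, with starting fluorescence B-score inside 5 SD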
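System: HEK293 cells stably expressing human MrgX1 receptor; Dosing: test compound in the initial addition of three; Schedule: overnight plating, then 30 min 37 °C plus 30 min room-temperature dye loading; Detection: kinetic calcium dye fluorescence, Fluo-4 NW; Controls: per-plate positive and negative controls for Z′ factor.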
RGS4 inh valid = RGS4 inhibitor validation; shares compounds with RGS4 block; calcium response, % at 10 µM; HEK293 M3R/RGS4, carbachol calcium Fluo-4 fluorescence; carbachol added at its EC20; 0 = buffer wells, 100 = carbachol control; 1,700 compounds, 65% hits;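 active = duplicate-averaged calcium response above the buffer-only control mean plus 5 SD of those controls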;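 note: integrated fluorescence ratio F max minus min over baseline F0; higher response in RGS4-induced cells means RGS4 inhibition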
RGS4 uninduced = checks RGS4 inhibitor effects in non-induced HEK293 M3R cells; shares compounds with RGS4 block; carbachol calcium Fluo-4; submaximal (EC20) carbachol stimulus; buffer wells 0%, carbachol control wells 100%; activity (percent), % at 10 µM; 1,900 compounds, 20% hits; call rule not given here;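 note: RGS4 induction absent so cells express M3R without RGS4; higher means more calcium signal and flags a non-specific hit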
RGS4 inh ctr2 = signal in non-induced cells without carbachol, RGS4 inhibitor counter-screen; shares compounds with RGS4 block; HEK293 M3R/RGS4 non-induced, Fluo-4 calcium, no carbachol; normalised: buffer wells 0%, carbachol wells 100%; calcium response (agonist-mode artifact), % at 10 µM; 1,900 compounds, 22% hits; AID 493001;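 active = duplicate-averaged calcium rise in uninduced cells above buffer wells' mean plus 5 SD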
Hits are given with their value; i = inactive; nt = not tested or not shown.

SMILES	MrgX1 allo act	MrgX1 antagonist	RGS4 block	RGS4 pot	MrgX1 ag	RGS4 inh valid	RGS4 uninduced	RGS4 inh ctr2
COc1cccc(/C=C/C(=O)c2ccc(C)c([N+](=O)[O-])c2)c1	i	i	8.87	i	32.1	i	39.5%	i
Cc1cccc(C(=O)NC(=S)NCc2ccccc2)c1	i	i	i	i	i	nt	nt	nt
N#C/C(=C\c1cccc([N+](=O)[O-])c1)c1nnc2n1CCCCC2	i	i	6.06	i	i	15.5%	i	i
CCOC(=O)C1=C(C(F)(F)F)Nc2ncnn2C1c1ccc(OC)c(OC)c1OC (centres undefined)	i	i	i	i	i	nt	nt	nt
COc1ccc(C(=O)O)cc1NC(=S)NC(=O)c1ccc(-c2ccc(Cl)cc2)o1	nt	nt	4.8	i	nt	i	i	i
COc1ccc(C2C(C#N)=C(N)Oc3c2c(-c2ccccc2)nn3-c2ccccc2)c(OC)c1OC (centres undefined)	i	i	i	i	i	nt	i	i
CCOc1ccc(/C=N/NC(=O)c2nnn(-c3nonc3N)c2-c2ccc(OCC)cc2)cc1	i	i	i	i	i	i	i	i
COC(=O)CCC(=O)Nc1ccc(Cl)c(Cl)c1	i	i	i	i	i	nt	nt	nt
COC(=O)C/C=C/[C@@H](C)[C@@H](/C=N/O[C@@H](C)c1cn([C@H](CO)Cc2ccccc2)nn1)NS(=O)(=O)c1ccc(C)cc1	i	i	i	i	i	nt	nt	nt
CCCC[C@@H]1C[C@H]1[C@@H](NC(=O)c1ccco1)c1ccc(C(=O)OC)cc1	i	i	i	i	i	nt	nt	nt
Cc1ccc(C(=O)COC(=O)C(C)N2C(=O)C3C4CCC(C4)C3C2=O)cc1 (centres undefined)	i	i	i	i	i	nt	nt	nt
COC(=O)/C=c1\sc2ncnn2c1=O	i	i	11	i	i	i	i	i
CC(C)(C)c1cc(C(F)(F)F)c(C#N)c(=O)[nH]1	i	i	i	i	i	nt	nt	nt
CN(CCO)c1nc(N)c2c(N)nc3c(c2c1C#N)CC(=O)N3Cc1cccs1	i	i	i	i	i	nt	nt	nt
COc1cccc(/C=N/n2c(N)c(S(=O)(=O)c3cccs3)c3nc4ccccc4nc32)c1OC	i	i	i	i	i	nt	nt	nt
CCOC(=O)c1ccc(N=c2sc(C(=O)OC)cc(=O)n2Cc2ccco2)cc1	i	i	i	i	i	i	i	i
CCCCCC(=O)Nc1c(-c2ccc(OC)cc2)c(=O)c2ccccc2n1C	i	i	i	i	i	nt	nt	nt
O=C(O)CCc1ccc(-c2ccccc2)n1CC(=O)O	i	i	i	i	i	nt	nt	nt
Cc1cc(C)nc(S/C=C/C(=O)c2ccccc2F)n1	i	i	5.8	i	i	5.0%	i	i
COc1ccc(N2CCN(Cc3nc(N)nc(Nc4ccc(C)c(Cl)c4)n3)CC2)cc1	i	i	i	i	i	i	i	i
CCN(CC)S(=O)(=O)c1ccc(N2CCCC2)c(NC(=O)C2=COCCO2)c1	i	i	i	i	i	nt	nt	nt
COc1cc(/C=N/N2CCN(C3c4ccccc4-c4ccccc43)CC2)cc(OC)c1O	i	i	i	i	i	nt	nt	nt
Cc1oc(C)c2c(=O)ccc3c(c12)OC(N)=C(C#N)C3c1ccccc1Cl (centres undefined)	i	i	i	i	i	nt	nt	nt
Cc1ccc(S(=O)(=O)CCC(=O)Nc2sccc2C#N)cc1	i	i	i	i	i	nt	nt	nt
Cc1ccc(C(C(=O)NCc2ccccc2)N(Cc2cccs2)C(=O)c2ccc3c(c2)OCCO3)cc1 (centres undefined)	i	i	i	i	i	nt	nt	nt
SMILES	MrgX1 allo act	MrgX1 antagonist	RGS4 block	RGS4 pot	MrgX1 ag	RGS4 inh valid	RGS4 uninduced	RGS4 inh ctr2
CCOC(=O)CSC1=NC(=O)/C(=C/c2ccc(Br)cc2)S1	i	i	i	i	i	nt	36%	i
O=C1c2ccccc2NC(c2ccc(-c3cccc([N+](=O)[O-])c3)o2)N1O (centres undefined)	i	i	i	i	i	nt	i	i
CCC(C)(C)n1nnnc1C(c1ccc(C)cc1)N1CCC(C)CC1 (centres undefined)	i	i	i	i	i	nt	nt	nt
Oc1c(Br)cc(Br)cc1C=Nc1ccc2c(c1)OCO2	i	i	i	i	i	i	i	48%
CC/S(=N\S(=O)(=O)c1ccc(C)cc1)c1ccccc1 (centres undefined)	i	i	i	i	i	nt	nt	nt
COc1cc(/C=C2/C(=O)NN(c3cccc(C)c3)C2=O)ccc1OC(=O)c1ccco1	i	i	6.8	i	i	16%	31%	i
Cc1nc(Nc2nc3ccccc3o2)nc(C)c1C(=O)Nc1ccc(F)cc1	i	i	4.7	i	i	7.0%	i	i
CCOC(=O)c1c(CN(C)C)oc2cc(CN(C)C)c(O)c(CSc3ccccc3)c12	i	i	i	i	i	nt	nt	nt
CC(=O)CSc1ncnc2sc3c(c12)CCC3	i	i	i	i	i	nt	nt	nt
CCOC(=O)N1CCN(C(=O)CSCC(=O)Nc2nc(-c3ccc(Cl)s3)cs2)CC1	i	i	i	i	i	i	i	i
COC(=O)Cn1ccc2cc(S(=O)(=O)N3CCCCCC3)ccc21	i	i	i	i	i	nt	nt	nt
CCC(CO)n1c(SCc2cc(=O)oc3cc(C)ccc23)nc2ccccc2c1=O (centres undefined)	i	i	i	i	i	nt	nt	nt
COC(=O)c1ccc(-n2ccnc2)cc1	i	i	i	i	i	nt	nt	nt
COC(=O)c1cc(=O)n(CCc2ccc(OC)cc2)c(=Nc2ccc(F)c(Cl)c2)s1	i	i	i	i	i	i	i	19%
O=C1/C(=C\c2cccc(O)c2O)SC(=S)N1Cc1ccccc1	i	i	8.4	i	i	18%	i	i
Cc1c(/C=N/NC(=O)CNc2ccccc2)c2ccccn2c1C(=O)c1ccc(Cl)cc1	i	i	15	i	i	20%	i	68%
N#Cc1c(-c2ccc(Cl)cc2)c2c([nH]c1=O)-c1ccccc1OC2	i	i	i	i	i	nt	nt	nt
CCCc1cc(NCCCn2ccnc2)n2nc(C)c(-c3ccccc3)c2n1	i	i	i	i	i	nt	nt	nt
COc1ccccc1C(=O)N1CCNC(=O)C1CC(=O)Nc1cccc(C)c1 (centres undefined)	i	i	5.1	i	i	i	i	i
Cc1nn(C)c(C)c1CN(C)C(=O)c1cc2n(n1)C(C(F)(F)F)CC(c1cccs1)N2 (centres undefined)	i	i	i	i	i	nt	nt	nt
COc1ccc(-c2noc(N3CCCC(C(=O)Nc4ccccc4F)C3)n2)cc1 (centres undefined)	i	i	i	i	i	nt	nt	nt
